Experimental findings from ChEMBL document CHEMBL1125718, “Synthesis and biological evaluation of dipeptidyl and tripeptidyl polyoxin and nikkomycin analogues as anticandidal prodrugs” (1991) are described below.

≈ marks a conversion by molar mass, not a printed value. Bounds are passed on as bounds.

Chain of Chitin synthase 1 (Candida albicans) (P23316 whole entry, looked up): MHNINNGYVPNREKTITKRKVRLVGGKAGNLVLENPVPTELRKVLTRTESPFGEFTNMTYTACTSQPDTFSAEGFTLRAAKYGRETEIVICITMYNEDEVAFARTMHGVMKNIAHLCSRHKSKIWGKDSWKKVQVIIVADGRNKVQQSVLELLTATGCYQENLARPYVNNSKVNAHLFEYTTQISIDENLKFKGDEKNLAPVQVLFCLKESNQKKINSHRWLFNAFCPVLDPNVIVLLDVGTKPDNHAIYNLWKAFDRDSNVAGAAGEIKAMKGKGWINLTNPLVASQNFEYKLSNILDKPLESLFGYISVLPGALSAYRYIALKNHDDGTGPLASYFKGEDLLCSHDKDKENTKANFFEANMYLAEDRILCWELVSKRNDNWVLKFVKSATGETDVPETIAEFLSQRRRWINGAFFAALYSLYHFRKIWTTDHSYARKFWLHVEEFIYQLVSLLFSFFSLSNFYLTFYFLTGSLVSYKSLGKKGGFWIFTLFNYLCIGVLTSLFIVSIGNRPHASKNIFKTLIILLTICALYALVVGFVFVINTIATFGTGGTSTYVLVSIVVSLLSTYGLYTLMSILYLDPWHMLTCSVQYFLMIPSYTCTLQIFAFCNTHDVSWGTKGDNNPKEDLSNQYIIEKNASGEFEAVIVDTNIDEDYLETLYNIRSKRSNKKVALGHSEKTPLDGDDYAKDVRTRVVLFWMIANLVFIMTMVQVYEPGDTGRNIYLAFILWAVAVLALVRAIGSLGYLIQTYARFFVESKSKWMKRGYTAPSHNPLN

In one test the test system is Candida albicans. Description: Compound was tested for rate of hydrolysis (percent hydrolyzed per 10 min) by cell extract from Candida albicans H-317. The class given is functional. Summed up:
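Antibiotic (0.5 mg in H2O–DMSO 50:50) was mixed with cell extract of C. albicans H-317 (3.75 mg protein/mL) and incubated at 36 °C. Portions were withdrawn every 20 min and analysed directly by TLC and HPLC. Nle-UPOC served as control.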
Turning to `CCCCCCCC(=O)NCCCC[C@H](NC(=O)[C@@H](N)CC(C)C)C(=O)N[C@H](C(=O)O)[C@H]1OC(n2ccc(=O)[nH]c2=O)[C@H](O)[C@@H]1O` (some centres undefined), the Hydrolysis came to 0.

In the case of `C[C@@H]([C@H](N)C(=O)N[C@H](C(=O)O)[C@H]1O[C@@H](n2cc(C=O)nc2O)[C@H](O)[C@@H]1O)[C@H](O)c1ccc(O)cn1`, the Hydrolysis turned out to be 0.

In turn, `CCCCCCCC(=O)NCCCC[C@H](N)C(=O)N[C@H](C(=O)O)[C@H]1O[C@@H](n2ccc(=O)[nH]c2=O)[C@H](O)[C@@H]1O` returned a Hydrolysis of 0.

For the compound `CC(C)C[C@H](N)C(=O)N[C@H](C(=O)N[C@H](C(=O)O)[C@H]1OC(n2ccc(=O)[nH]c2=O)[C@H](O)[C@@H]1O)[C@H](C)[C@H](O)c1ccc(O)cn1` (some centres undefined), the Hydrolysis is on record as 33.

Turning to `CC(C)C[C@H](N)C(=O)N[C@H](C(=O)N[C@H](C(=O)O)[C@H]1OC(n2cc(C=O)nc2O)[C@H](O)[C@@H]1O)[C@H](C)[C@H](O)c1ccc(O)cn1` (some centres undefined), the Hydrolysis amounted to 33.

The next test has as its system Candida albicans. Nature of the test: (§1) Compound was tested for percent inhibition of transport of (Leu)2 into Candida albicans H-317. The class given is functional. The arrangement: concentration or dose not given beside the values. Summed up: (§2)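 Uptake of labeled dileucine was measured with analogues added at 10-fold the molar concentration of the transport substrate. Samples were taken at 0, 1, 2, 3 and 4 min, collected on prewet 0.45 µm filters and washed twice with cold water. Rate was expressed as nmol peptide per mg dry-weight cells per min.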
In the case of `NC(=O)OC[C@H](O)[C@@H](O)[C@H](N)C(=O)N[C@H](C(=O)O)[C@H]1O[C@@H](n2cc(CO)c(=O)[nH]c2=O)[C@H](O)[C@@H]1O` [POLYOXIN B], the Transport inhibition was 0%.

`CCCCCCCC(=O)NCCCC[C@H](NC(=O)[C@@H](N)CC(C)C)C(=O)N[C@H](C(=O)O)[C@H]1OC(n2ccc(=O)[nH]c2=O)[C@H](O)[C@@H]1O` (some centres undefined) came in with a Transport inhibition of 0%.

`C[C@@H]([C@H](N)C(=O)N[C@H](C(=O)O)[C@H]1O[C@@H](n2cc(C=O)nc2O)[C@H](O)[C@@H]1O)[C@H](O)c1ccc(O)cn1` had a Transport inhibition of 90%.

As for `CC(C)C[C@H](N)C(=O)N[C@H](C(=O)N[C@H](C(=O)O)[C@H]1OC(n2ccc(=O)[nH]c2=O)[C@H](O)[C@@H]1O)[C@H](C)[C@H](O)c1ccc(O)cn1` (some centres undefined), the Transport inhibition was 0%.

`CC(C)C[C@H](N)C(=O)N[C@H](C(=O)N[C@H](C(=O)O)[C@H]1OC(n2cc(C=O)nc2O)[C@H](O)[C@@H]1O)[C@H](C)[C@H](O)c1ccc(O)cn1` (some centres undefined) returned a Transport inhibition of 0%.

For a further test, the system named is Candida albicans. Description: Compound was tested for its lowest concentration at which growth of 124 strain of Candida albicans was clearly inhibited. The test is classed as functional.
Consider `NC(=O)OC[C@H](O)[C@@H](O)[C@H](N)C(=O)N[C@H](C(=O)O)[C@H]1O[C@@H](n2cc(CO)c(=O)[nH]c2=O)[C@H](O)[C@@H]1O` [POLYOXIN B], for which the minimum inhibitory concentration (MIC) (as a rule, the least concentration at which growth counts as inhibited) was found to be 20 µg/mL (≈ 39.4 µM).

For the compound `NC(Cc1cccc(F)c1)C(=O)O` (racemic) [M-FLUOROPHENYLALANINE], the MIC was > 1000 µg/mL.

As to `CCCCCCCC(=O)NCCCC[C@H](NC(=O)[C@@H](N)CC(C)C)C(=O)N[C@H](C(=O)O)[C@H]1OC(n2ccc(=O)[nH]c2=O)[C@H](O)[C@@H]1O` (some centres undefined), the MIC is > 666 µg/mL.

For `C[C@@H]([C@H](N)C(=O)N[C@H](C(=O)O)[C@H]1O[C@@H](n2cc(C=O)nc2O)[C@H](O)[C@@H]1O)[C@H](O)c1ccc(O)cn1`, the MIC was found to be 2.5 µg/mL (≈ 5.05 µM).

`CCCCCCCC(=O)NCCCC[C@H](N)C(=O)N[C@H](C(=O)O)[C@H]1O[C@@H](n2ccc(=O)[nH]c2=O)[C@H](O)[C@@H]1O` had a minimal inhibitory concentration (MIC) of 666 µg/mL (≈ 1230 µM).

`CC(C)C[C@H](N)C(=O)N[C@H](C(=O)N[C@H](C(=O)O)[C@H]1OC(n2ccc(=O)[nH]c2=O)[C@H](O)[C@@H]1O)[C@H](C)[C@H](O)c1ccc(O)cn1` (some centres undefined): inhibition of growth (MIC) required 666 µg/mL (≈ 1090 µM).

Turning to `CC(C)C[C@H](N)C(=O)N[C@H](C(=O)N[C@H](C(=O)O)[C@H]1OC(n2cc(C=O)nc2O)[C@H](O)[C@@H]1O)[C@H](C)[C@H](O)c1ccc(O)cn1` (some centres undefined), the MIC worked out at 83 µg/mL (≈ 136 µM).

The subject of another test is Candida albicans. Nature of the test: Compound was tested for its lowest concentration at which growth of 124N5 strain of Candida albicans was clearly inhibited. The test is classed as functional.
With `NC(=O)OC[C@H](O)[C@@H](O)[C@H](N)C(=O)N[C@H](C(=O)O)[C@H]1O[C@@H](n2cc(CO)c(=O)[nH]c2=O)[C@H](O)[C@@H]1O` [POLYOXIN B], the MIC is 166 µg/mL (≈ 327 µM).

On to `NC(Cc1cccc(F)c1)C(=O)O` (racemic) [M-FLUOROPHENYLALANINE], for which the MIC was > 1000 µg/mL.

Turning to `CCCCCCCC(=O)NCCCC[C@H](NC(=O)[C@@H](N)CC(C)C)C(=O)N[C@H](C(=O)O)[C@H]1OC(n2ccc(=O)[nH]c2=O)[C@H](O)[C@@H]1O` (some centres undefined), the MIC is > 666 µg/mL.

The compound `C[C@@H]([C@H](N)C(=O)N[C@H](C(=O)O)[C@H]1O[C@@H](n2cc(C=O)nc2O)[C@H](O)[C@@H]1O)[C@H](O)c1ccc(O)cn1` yielded an MIC of 333 µg/mL (≈ 672 µM).

Regarding `CCCCCCCC(=O)NCCCC[C@H](N)C(=O)N[C@H](C(=O)O)[C@H]1O[C@@H](n2ccc(=O)[nH]c2=O)[C@H](O)[C@@H]1O`, the MIC is > 666 µg/mL.

For the compound `CC(C)C[C@H](N)C(=O)N[C@H](C(=O)N[C@H](C(=O)O)[C@H]1OC(n2ccc(=O)[nH]c2=O)[C@H](O)[C@@H]1O)[C@H](C)[C@H](O)c1ccc(O)cn1` (some centres undefined), the MIC was > 666 µg/mL.

Consider `CC(C)C[C@H](N)C(=O)N[C@H](C(=O)N[C@H](C(=O)O)[C@H]1OC(n2cc(C=O)nc2O)[C@H](O)[C@@H]1O)[C@H](C)[C@H](O)c1ccc(O)cn1` (some centres undefined), for which 333 µg/mL (≈ 547 µM) was the least that counted as inhibitory (MIC).

In the next test the test system is Candida albicans. Nature of the test: Compound was tested for its lowest concentration at which growth of H-317 strain of Candida albicans was clearly inhibited. The test is classed as functional.
`NC(=O)OC[C@H](O)[C@@H](O)[C@H](N)C(=O)N[C@H](C(=O)O)[C@H]1O[C@@H](n2cc(CO)c(=O)[nH]c2=O)[C@H](O)[C@@H]1O` [POLYOXIN B] yielded a minimal inhibitory concentration (MIC) of 40 µg/mL (≈ 78.8 µM).

`NC(Cc1cccc(F)c1)C(=O)O` (racemic) [M-FLUOROPHENYLALANINE]: the MIC was > 1000 µg/mL.

For the compound `CCCCCCCC(=O)NCCCC[C@H](NC(=O)[C@@H](N)CC(C)C)C(=O)N[C@H](C(=O)O)[C@H]1OC(n2ccc(=O)[nH]c2=O)[C@H](O)[C@@H]1O` (some centres undefined), the minimum inhibitory concentration (MIC) was > 666 µg/mL.

Consider `C[C@@H]([C@H](N)C(=O)N[C@H](C(=O)O)[C@H]1O[C@@H](n2cc(C=O)nc2O)[C@H](O)[C@@H]1O)[C@H](O)c1ccc(O)cn1`, for which inhibition of growth (MIC) required 5 µg/mL (≈ 10.1 µM).

For the compound `CCCCCCCC(=O)NCCCC[C@H](N)C(=O)N[C@H](C(=O)O)[C@H]1O[C@@H](n2ccc(=O)[nH]c2=O)[C@H](O)[C@@H]1O`, the minimum inhibitory concentration (MIC) was > 666 µg/mL.

Turning to `CC(C)C[C@H](N)C(=O)N[C@H](C(=O)N[C@H](C(=O)O)[C@H]1OC(n2ccc(=O)[nH]c2=O)[C@H](O)[C@@H]1O)[C@H](C)[C@H](O)c1ccc(O)cn1` (some centres undefined), the MIC is > 666 µg/mL.

In the case of `CC(C)C[C@H](N)C(=O)N[C@H](C(=O)N[C@H](C(=O)O)[C@H]1OC(n2cc(C=O)nc2O)[C@H](O)[C@@H]1O)[C@H](C)[C@H](O)c1ccc(O)cn1` (some centres undefined), 166 µg/mL (≈ 273 µM) was the least that counted as inhibitory (MIC).

Another test deals with Candida albicans. Described as §1. The test is classed as functional. Summed up: as §2
Take `CCCCCCCC(=O)NCCCC[C@H](N)C(=O)N[C@H](C(=O)O)[C@H]1O[C@@H](n2ccc(=O)[nH]c2=O)[C@H](O)[C@@H]1O`: the Transport inhibition was determined as 50%.

A further test addresses Chitin synthase 1 (Candida albicans) (UniProt P23316). Description: Compound was tested for its ability to inhibit chitin synthetase using Candida albicans strain H-317. The class given is functional. Summed up: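 Mixed membrane fraction from C. albicans H-317 was used as the source of total chitin synthetase. Activity was measured with and without polyoxin compounds as N-acetylglucosamine incorporation into chitin. The value is the concentration giving 50% inhibition.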
In turn, `NC(=O)OC[C@H](O)[C@@H](O)[C@H](N)C(=O)N[C@H](C(=O)O)[C@H]1O[C@@H](n2cc(CO)c(=O)[nH]c2=O)[C@H](O)[C@@H]1O` [POLYOXIN B] had an ID50 of 0.8 µg/mL (≈ 1.58 µM).

Compound `CCCCCCCC(=O)NCCCC[C@H](NC(=O)[C@@H](N)CC(C)C)C(=O)N[C@H](C(=O)O)[C@H]1OC(n2ccc(=O)[nH]c2=O)[C@H](O)[C@@H]1O` (some centres undefined) gave an ID50 of 50 µg/mL (≈ 76.4 µM).

For `C[C@@H]([C@H](N)C(=O)N[C@H](C(=O)O)[C@H]1O[C@@H](n2cc(C=O)nc2O)[C@H](O)[C@@H]1O)[C@H](O)c1ccc(O)cn1`, the ID50 is 0.1 µg/mL (≈ 0.202 µM).

The compound `CCCCCCCC(=O)NCCCC[C@H](N)C(=O)N[C@H](C(=O)O)[C@H]1O[C@@H](n2ccc(=O)[nH]c2=O)[C@H](O)[C@@H]1O` displayed an ID50 of 0.5 µg/mL (≈ 0.923 µM).

`CC(C)C[C@H](N)C(=O)N[C@H](C(=O)N[C@H](C(=O)O)[C@H]1OC(n2ccc(=O)[nH]c2=O)[C@H](O)[C@@H]1O)[C@H](C)[C@H](O)c1ccc(O)cn1` (some centres undefined) had an ID50 of 100 µg/mL (≈ 164 µM).

Compound `CC(C)C[C@H](N)C(=O)N[C@H](C(=O)N[C@H](C(=O)O)[C@H]1OC(n2cc(C=O)nc2O)[C@H](O)[C@@H]1O)[C@H](C)[C@H](O)c1ccc(O)cn1` (some centres undefined) had an ID50 of 30 µg/mL (≈ 49.3 µM).

The subject of the next test is Candida albicans. Nature of the test: Compound was tested for percent inhibition of transport of (Met)3 into Candida albicans H-317. The arrangement: concentration or dose not given beside the values.
Take `NC(=O)OC[C@H](O)[C@@H](O)[C@H](N)C(=O)N[C@H](C(=O)O)[C@H]1O[C@@H](n2cc(CO)c(=O)[nH]c2=O)[C@H](O)[C@@H]1O` [POLYOXIN B]: the Transport inhibition is given as 0%.

In turn, `CC(C)C[C@H](N)C(=O)N[C@H](C(=O)N[C@H](C(=O)O)[C@H]1OC(n2ccc(=O)[nH]c2=O)[C@H](O)[C@@H]1O)[C@H](C)[C@H](O)c1ccc(O)cn1` (some centres undefined) displayed a Transport inhibition of 28%.

The next test has as its system Candida albicans. The test is described as above. The arrangement: concentration or dose not given beside the values. This is another data set of the same source.
`CCCCCCCC(=O)NCCCC[C@H](NC(=O)[C@@H](N)CC(C)C)C(=O)N[C@H](C(=O)O)[C@H]1OC(n2ccc(=O)[nH]c2=O)[C@H](O)[C@@H]1O` (some centres undefined) showed a Transport inhibition of 32%.

As for `C[C@@H]([C@H](N)C(=O)N[C@H](C(=O)O)[C@H]1O[C@@H](n2cc(C=O)nc2O)[C@H](O)[C@@H]1O)[C@H](O)c1ccc(O)cn1`, the Transport inhibition is listed as 30%.

On to `CC(C)C[C@H](N)C(=O)N[C@H](C(=O)N[C@H](C(=O)O)[C@H]1OC(n2cc(C=O)nc2O)[C@H](O)[C@@H]1O)[C@H](C)[C@H](O)c1ccc(O)cn1` (some centres undefined), for which the Transport inhibition amounted to 22%.

A further test concerns Candida albicans. Described as above. The source holds these as a separate data set.
Turning to `CCCCCCCC(=O)NCCCC[C@H](N)C(=O)N[C@H](C(=O)O)[C@H]1O[C@@H](n2ccc(=O)[nH]c2=O)[C@H](O)[C@@H]1O`, the Transport inhibition was 10%.
